Reference: ChEMBL document CHEMBL4308830, “Design, Synthesis, and Characterization of 4-Undecylpiperidine-2-carboxamides as Positive Allosteric Modulators of the Serotonin (5-HT) 5-HT2C Receptor” (J Med Chem, 2018)
The source made the active and inactive calls.

Tests used:
[1] = target: 5-hydroxytryptamine receptor 5A (Homo sapiens) (UniProt P47898); test: Displacement of [3H]-LSD from recombinant human 5-HT5AR expressed in Flp-IN CHO cell membranes at 10 uM after 90 mins by scintillation counting method relative to control
[2] = target: 5-hydroxytryptamine receptor 1A (Homo sapiens) (UniProt P08908); test: Displacement of [3H]-8-OH-DPAT from recombinant human 5-HT1AR expressed in CHO cell membranes at 10 uM after 90 mins by scintillation counting method relative to control
Rattus norvegicus [3] = test: Effect on inactive lever presses in Sprague-Dawley rat at 1 mg/kg, ip administered as single dose 15 mins prior to self administration of cocaine; assay type: organism-based; settings: in vivo, 0.25 h
Method in brief: (§1)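 Catheterized male Sprague–Dawley rats self-administered cocaine (0.75 mg/kg/infusion iv, each paired with light/pump cue) in 14 daily 180 min sessions, reaching FR5 stability. After 24 h they received saline (1 mL/kg ip) or compound (1 mg/kg ip) 15 min before a cue reactivity test.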

Rattus norvegicus [4] = test: Drug discrimination in WAY163909-trained Sprague-Dawley rat assessed as increase in WAY163909-appropriate lever responding at 0.5 mg/kg, ip treated 15 mins prior to test relative to control; assay type: functional
Method in brief: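 Water-restricted male Sprague–Dawley rats were trained to discriminate WAY163909 (0.75 mg/kg ip, 15 min pretreatment) from saline under FR20, to a criterion of ≥80% correct for 10 sessions. Test doses were given ip 15 min before test: compound alone (0.125–1.0 mg/kg) or compound 0.5 mg/kg plus WAY163909 0.5 mg/kg. Read-out was % drug-lever responding; only rats completing FR20 within 15 min were counted.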

[5] = Cmax in Sprague-Dawley rat at 10 mg/kg, po administered as single dose; assay type: ADME, organism-based; set-up: dose 10 mg/kg, route oral; settings: in vivo
Rattus norvegicus [6] = test: Reduction in cocaine cue reactivity in Sprague-Dawley rat assessed as decrease in active lever presses at 1 mg/kg, ip administered as single dose 15 mins prior to self administration of cocaine; assay type: functional, organism-based; method in brief: as §1
Rattus norvegicus [7] = test: Suppression of spontaneous locomotor activity in Sprague-Dawley rat assessed as reduction in total vertical activity at 5 mg/kg, ip administered as single dose measured for 30 mins; assay type: functional, organism-based
Method in brief: (§2)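 Male Sprague–Dawley rats naive to activity monitors (n = 7–8/group) received saline (1 mL/kg ip) or compound (0.5, 1 or 5 mg/kg ip) immediately before testing. Ambulations and vertical counts were taken in 5 min bins for 90 min and totalled over the first 30 min. Analysis: one-way ANOVA with Dunnett's comparisons to vehicle.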

5-HT2B receptor = 5-HT2B receptor (Homo sapiens, UniProt P41595); test: Displacement of [3H]-LSD from recombinant human 5-HT2BR expressed in HEK cell membranes at 10 uM after 90 mins by scintillation counting method relative to control; settings: probe [3H]-LSD
Rattus norvegicus [8] = test: Increase in WAY163909-induced suppression of spontaneous locomotor activity in Sprague-Dawley rat assessed as reduction in total ambulation at 5 mg/kg, ip administered as single dose measured for 30 mins; assay type: functional, organism-based
Method in brief: (§3)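 Rats (n = 9–10/group) received SB242084 (1 mg/kg ip) or vehicle (8% 2-hydroxypropyl-β-cyclodextrin) 15 min before ip WAY163909 (1 mg/kg) plus compound (5 mg/kg). They were placed in monitors immediately; ambulations and vertical activity were totalled over 30 min. Analysis: ANOVA with Bonferroni comparisons.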

[9] = target: Alpha-2A adrenergic receptor (Homo sapiens) (UniProt P08913); test: Displacement of [3H]-rauwolscine from recombinant human alpha-2A adrenergic receptor expressed in MDCK cell membranes at 10 uM after 90 mins by scintillation counting method relative to control
Method in brief: (§4)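 Single-concentration screen at 10 μM test compound, each target labelled with the radioligand given in the line. The read-out is mean % inhibition of specific radioligand binding (n = 4). Targets above 50% inhibition went on to full competition isotherms, and Ki came from best-fit IC50 by the Cheng–Prusoff equation.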

[10] = Oral bioavailability in Sprague-Dawley rat at 10 mg/kg administered as single dose; assay type: ADME, organism-based; settings: in vivo
[11] = AUC (0 to infinity) in Sprague-Dawley rat at 5 mg/kg, iv administered as single dose; assay type: ADME, organism-based; set-up: dose 5 mg/kg, time infinity, route intravenous; settings: in vivo
[12] = target: Sodium-dependent dopamine transporter (Homo sapiens) (UniProt Q01959); test: Displacement of [3H]-WIN35428 from recombinant human DAT expressed in HEK cell membranes at 10 uM after 90 mins by scintillation counting method relative to control; method in brief: as §4
Rattus norvegicus [13] = test: Drug discrimination in WAY163909-trained Sprague-Dawley rat assessed as increase in WAY163909-appropriate lever responding at 1 mg/kg, ip co-treated with WAY163909 15 mins prior to test relative to control; assay type: functional
[14] = target: 5-hydroxytryptamine receptor 7 (Homo sapiens) (UniProt P34969); test: Displacement of [3H]-LSD from recombinant human 5-HT7R expressed in HEK cell membranes at 10 uM after 90 mins by scintillation counting method relative to control
[15] = target: D(1B) dopamine receptor (Homo sapiens) (UniProt P21918); test: Displacement of [3H]-SCH23390 from recombinant human D5R expressed in HEKT cell membranes at 10 uM after 90 mins by scintillation counting method relative to control
Rattus norvegicus [16] = test: Increase in WAY163909-induced suppression of spontaneous locomotor activity in Sprague-Dawley rat assessed as reduction in total ambulation at 5 mg/kg, ip cotreated with WAY163909 at 15 mins post 5-HT2C antagonist SB242084 treatment measured for 30 mins; assay type: functional, organism-based; method in brief: as §3
Rattus norvegicus [17] = test: Suppression of spontaneous locomotor activity in Sprague-Dawley rat assessed as reduction in total ambulation at 5 mg/kg, ip administered as single dose measured for 30 mins; assay type: functional, organism-based; method in brief: as §2
[18] = Terminal half life in Sprague-Dawley rat at 5 mg/kg, iv administered as single dose; assay type: ADME, organism-based; settings: in vivo
[19] = target: 5-hydroxytryptamine receptor 1E (Homo sapiens) (UniProt P28566); test: Displacement of [3H]-5-HT from recombinant human 5-HT1ER expressed in HEK cell membranes at 10 uM after 90 mins by scintillation counting method relative to control
Rattus norvegicus [20] = test: Increase in WAY163909-induced suppression of spontaneous locomotor activity in Sprague-Dawley rat assessed as reduction in total vertical activity at 5 mg/kg, ip administered as single dose measured for 30 mins; assay type: functional, organism-based; method in brief: as §3
[21] = Tmax in Sprague-Dawley rat at 10 mg/kg, po administered as single dose; assay type: ADME, organism-based; settings: in vivo
[22] = target: Alpha-2B adrenergic receptor (Homo sapiens) (UniProt P18089); test: Displacement of [3H]-rauwolscine from recombinant human alpha-2B adrenergic receptor expressed in HEKT cell membranes at 10 uM after 90 mins by scintillation counting method relative to control; method in brief: as §4
[23] = Terminal half life in Sprague-Dawley rat at 10 mg/kg, po administered as single dose; assay type: ADME, organism-based; settings: in vivo

Sequence of Sodium-dependent dopamine transporter (Homo sapiens) (Q01959 whole entry): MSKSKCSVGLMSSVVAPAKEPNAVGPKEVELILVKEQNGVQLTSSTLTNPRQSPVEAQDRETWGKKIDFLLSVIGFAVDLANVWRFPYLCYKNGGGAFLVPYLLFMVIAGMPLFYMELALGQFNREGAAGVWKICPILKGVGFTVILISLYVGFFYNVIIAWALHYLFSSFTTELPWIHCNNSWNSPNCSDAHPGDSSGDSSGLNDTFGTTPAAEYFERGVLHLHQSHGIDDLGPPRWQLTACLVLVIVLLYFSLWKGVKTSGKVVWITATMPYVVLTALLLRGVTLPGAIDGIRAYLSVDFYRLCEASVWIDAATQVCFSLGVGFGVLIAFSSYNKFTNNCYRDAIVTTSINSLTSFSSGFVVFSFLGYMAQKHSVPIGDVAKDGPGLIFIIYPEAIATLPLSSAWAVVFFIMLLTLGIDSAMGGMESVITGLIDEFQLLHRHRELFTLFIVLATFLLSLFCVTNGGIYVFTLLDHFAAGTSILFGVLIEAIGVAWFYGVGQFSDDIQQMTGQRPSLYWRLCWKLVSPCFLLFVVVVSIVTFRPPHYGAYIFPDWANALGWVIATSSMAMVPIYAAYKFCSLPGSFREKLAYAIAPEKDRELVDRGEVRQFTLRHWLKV
Sequence of 5-hydroxytryptamine receptor 5A (Homo sapiens) (P47898 whole entry): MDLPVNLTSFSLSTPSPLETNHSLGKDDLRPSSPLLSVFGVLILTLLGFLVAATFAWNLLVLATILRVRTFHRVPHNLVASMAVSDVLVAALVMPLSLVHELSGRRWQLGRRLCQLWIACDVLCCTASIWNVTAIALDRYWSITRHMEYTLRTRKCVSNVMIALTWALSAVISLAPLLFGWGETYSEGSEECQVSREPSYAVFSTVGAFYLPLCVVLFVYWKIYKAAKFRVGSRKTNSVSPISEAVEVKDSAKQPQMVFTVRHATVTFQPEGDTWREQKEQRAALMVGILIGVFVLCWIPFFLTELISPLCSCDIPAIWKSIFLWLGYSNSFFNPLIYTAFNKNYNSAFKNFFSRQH
Sequence of 5-hydroxytryptamine receptor 1A (Homo sapiens) (P08908 whole entry): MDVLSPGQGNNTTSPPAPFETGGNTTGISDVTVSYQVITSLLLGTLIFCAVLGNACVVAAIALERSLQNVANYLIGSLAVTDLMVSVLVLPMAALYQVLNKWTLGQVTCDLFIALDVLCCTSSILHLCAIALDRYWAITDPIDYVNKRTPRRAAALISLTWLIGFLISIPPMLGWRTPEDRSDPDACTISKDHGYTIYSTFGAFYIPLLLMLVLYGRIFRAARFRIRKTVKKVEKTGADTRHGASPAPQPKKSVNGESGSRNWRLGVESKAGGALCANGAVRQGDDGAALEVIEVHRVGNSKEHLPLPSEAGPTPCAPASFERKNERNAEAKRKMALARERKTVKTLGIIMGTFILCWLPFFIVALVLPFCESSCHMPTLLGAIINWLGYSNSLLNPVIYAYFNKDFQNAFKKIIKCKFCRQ
Sequence of 5-hydroxytryptamine receptor 7 (Homo sapiens) (P34969 whole entry): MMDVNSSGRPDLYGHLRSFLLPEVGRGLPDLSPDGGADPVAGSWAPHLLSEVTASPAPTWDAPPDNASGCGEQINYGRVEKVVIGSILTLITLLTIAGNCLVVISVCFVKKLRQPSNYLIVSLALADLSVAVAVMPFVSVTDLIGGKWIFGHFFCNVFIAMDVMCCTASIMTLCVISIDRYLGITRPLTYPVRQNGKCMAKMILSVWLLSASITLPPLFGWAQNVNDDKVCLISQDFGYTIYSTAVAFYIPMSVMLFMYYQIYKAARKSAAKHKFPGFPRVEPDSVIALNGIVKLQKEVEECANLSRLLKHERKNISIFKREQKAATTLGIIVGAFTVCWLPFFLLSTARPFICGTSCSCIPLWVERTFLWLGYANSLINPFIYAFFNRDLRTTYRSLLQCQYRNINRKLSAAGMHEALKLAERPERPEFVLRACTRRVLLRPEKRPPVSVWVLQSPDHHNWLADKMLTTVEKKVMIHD
Sequence of Alpha-2B adrenergic receptor (Homo sapiens) (P18089 whole entry): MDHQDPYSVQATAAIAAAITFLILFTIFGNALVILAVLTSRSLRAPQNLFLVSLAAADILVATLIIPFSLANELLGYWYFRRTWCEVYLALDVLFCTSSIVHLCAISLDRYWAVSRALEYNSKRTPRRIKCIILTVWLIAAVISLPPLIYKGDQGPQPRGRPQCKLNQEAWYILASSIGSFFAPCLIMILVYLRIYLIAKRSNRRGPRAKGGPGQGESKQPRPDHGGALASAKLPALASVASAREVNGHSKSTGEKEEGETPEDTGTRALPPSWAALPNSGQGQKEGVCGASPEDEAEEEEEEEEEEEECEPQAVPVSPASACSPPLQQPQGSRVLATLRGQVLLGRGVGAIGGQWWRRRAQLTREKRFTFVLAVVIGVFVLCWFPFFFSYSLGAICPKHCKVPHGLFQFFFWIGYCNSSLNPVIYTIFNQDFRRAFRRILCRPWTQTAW
Sequence of Alpha-2A adrenergic receptor (Homo sapiens) (P08913 whole entry): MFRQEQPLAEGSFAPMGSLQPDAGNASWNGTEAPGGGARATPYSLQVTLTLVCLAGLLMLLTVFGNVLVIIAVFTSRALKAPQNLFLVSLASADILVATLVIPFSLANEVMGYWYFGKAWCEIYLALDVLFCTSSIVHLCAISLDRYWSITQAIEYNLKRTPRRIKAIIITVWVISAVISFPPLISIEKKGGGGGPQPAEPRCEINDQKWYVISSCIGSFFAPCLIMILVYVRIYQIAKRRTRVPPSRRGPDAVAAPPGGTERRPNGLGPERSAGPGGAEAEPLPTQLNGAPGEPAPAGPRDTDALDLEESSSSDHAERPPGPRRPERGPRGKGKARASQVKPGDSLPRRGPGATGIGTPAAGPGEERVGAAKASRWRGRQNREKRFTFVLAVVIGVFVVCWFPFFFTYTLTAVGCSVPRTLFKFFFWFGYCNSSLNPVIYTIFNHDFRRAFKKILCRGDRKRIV
Sequence of 5-hydroxytryptamine receptor 1E (Homo sapiens) (P28566 whole entry): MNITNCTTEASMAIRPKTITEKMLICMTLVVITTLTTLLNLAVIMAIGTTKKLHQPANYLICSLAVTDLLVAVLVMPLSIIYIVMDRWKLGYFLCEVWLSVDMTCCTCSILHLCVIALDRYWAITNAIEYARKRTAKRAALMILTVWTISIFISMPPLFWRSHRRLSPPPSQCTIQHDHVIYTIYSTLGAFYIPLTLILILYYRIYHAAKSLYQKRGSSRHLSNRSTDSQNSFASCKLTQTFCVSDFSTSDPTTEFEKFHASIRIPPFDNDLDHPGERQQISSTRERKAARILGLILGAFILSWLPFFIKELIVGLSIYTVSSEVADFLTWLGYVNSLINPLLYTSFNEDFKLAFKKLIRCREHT
Sequence of 5-HT2B receptor (P41595 whole entry): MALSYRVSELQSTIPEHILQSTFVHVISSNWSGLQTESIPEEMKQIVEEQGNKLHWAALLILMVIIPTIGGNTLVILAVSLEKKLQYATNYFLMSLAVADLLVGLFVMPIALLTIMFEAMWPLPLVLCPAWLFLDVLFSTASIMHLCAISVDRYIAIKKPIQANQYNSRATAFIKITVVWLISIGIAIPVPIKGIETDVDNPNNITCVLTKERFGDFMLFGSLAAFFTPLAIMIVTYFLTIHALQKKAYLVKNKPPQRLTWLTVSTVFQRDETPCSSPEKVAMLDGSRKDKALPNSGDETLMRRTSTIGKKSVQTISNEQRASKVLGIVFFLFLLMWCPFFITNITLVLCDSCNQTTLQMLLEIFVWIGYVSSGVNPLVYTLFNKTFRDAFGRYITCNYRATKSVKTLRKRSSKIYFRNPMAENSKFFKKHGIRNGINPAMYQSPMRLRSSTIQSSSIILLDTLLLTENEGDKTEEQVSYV
Sequence of D(1B) dopamine receptor (Homo sapiens) (P21918 whole entry): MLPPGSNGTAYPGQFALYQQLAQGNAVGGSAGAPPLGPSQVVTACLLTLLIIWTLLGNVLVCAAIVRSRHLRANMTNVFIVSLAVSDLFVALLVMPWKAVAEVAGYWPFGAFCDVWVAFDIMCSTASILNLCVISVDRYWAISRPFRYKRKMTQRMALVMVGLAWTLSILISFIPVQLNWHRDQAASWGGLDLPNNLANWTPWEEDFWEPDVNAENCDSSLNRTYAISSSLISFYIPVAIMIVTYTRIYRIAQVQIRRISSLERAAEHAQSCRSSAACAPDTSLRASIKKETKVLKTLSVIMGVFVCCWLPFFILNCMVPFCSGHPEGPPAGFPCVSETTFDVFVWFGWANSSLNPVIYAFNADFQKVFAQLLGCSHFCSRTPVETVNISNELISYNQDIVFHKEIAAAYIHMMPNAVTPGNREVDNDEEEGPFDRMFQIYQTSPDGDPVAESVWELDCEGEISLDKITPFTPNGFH

## CCCCCCCCCCC[C@@H]1CCN[C@H](C(=O)NCC(O)CO)C1 (relative stereo)
[1]
  inhibition: 17.2%
[2]
  inhibition: 25.7%
Rattus norvegicus [3]
  Activity: Non-Toxic
Rattus norvegicus [4]
  Activity: 30%
[5]
  Cmax: 68.1 ng/mL
Rattus norvegicus [6]
  Activity: Active
Rattus norvegicus [7]
  Activity: Active
5-HT2B receptor
  inhibition at 1.5 h, 10 µM: 15.1%
Rattus norvegicus [8]
  Activity: Active
[9]
  inhibition: 85.1%
[10]
  F: 39.1%
[11]
  AUC: 939 ng·h/mL
[12]
  inhibition: 66.3%
Rattus norvegicus [13]
  Emax at 1 mg/kg: 45%
[14]
  inhibition: 26.8%
[15]
  inhibition: 32.5%
Rattus norvegicus [16]
  Activity: inactive
Rattus norvegicus [17]
  Activity: Active
[18]
  beta t1/2: 6.59 h
[19]
  inhibition: 0.7%
Rattus norvegicus [20]
  Activity: Active
[21]
  Tmax: 3.3 h
[22]
  inhibition: 80.7%
[23]
  beta t1/2: 5.82 h
